Laboratory results published in ChEMBL document CHEMBL4428023, “1,4-Dihydropyridines Active on the SIRT1/AMPK Pathway Ameliorate Skin Repair and Mitochondrial Function and Exhibit Inhibition of Proliferation in Cancer Cells” (J Med Chem, 2016).
Activity calls are given as the source filed them. The rule behind the calls is not given here.

Key:
[1] = tested on: HaCaT; test: Activation of AMPK/SIRT1 in human HaCaT cells assessed as nitric oxide production incubated for 1 hr by DAF-2D staining-based fluorescence assay; assay type: cell-based
Outline: (§1)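 HaCaT keratinocytes grown in DMEM with 10% FBS and antibiotics. Cells treated 1 h (single-point 1 µM; dose-response at 5, 25, 50 µM). 5 µM DAF-2D added to complete medium. Cells then washed in PBS, trypsinized and analysed by flow cytometry for DAF fluorescence (ex 485/em 538 nm). Read-out is % DAF-positive cells relative to DMSO control.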

[2] = organism: Cavia porcellus; test: Potency index, ratio of potency for test compound to potency for nifedipine for inhibition of calcium channel in guinea pig ileum longitudinal smooth muscle assessed as inhibition of calcium-induced contraction; assay type: tissue-based
[3] = target: T1, NAD-dependent protein deacetylase sirtuin-1 (Homo sapiens) (UniProt Q96EB6); test: Activation of full-length GST-tagged recombinant human SIRT1 assessed as enzyme activity obtained with subtraction of intrinsic fluorescence using p53-based untagged peptide as substrate at 50 uM after 30 mins by SIRTainty assay
T1 sequence (whole entry): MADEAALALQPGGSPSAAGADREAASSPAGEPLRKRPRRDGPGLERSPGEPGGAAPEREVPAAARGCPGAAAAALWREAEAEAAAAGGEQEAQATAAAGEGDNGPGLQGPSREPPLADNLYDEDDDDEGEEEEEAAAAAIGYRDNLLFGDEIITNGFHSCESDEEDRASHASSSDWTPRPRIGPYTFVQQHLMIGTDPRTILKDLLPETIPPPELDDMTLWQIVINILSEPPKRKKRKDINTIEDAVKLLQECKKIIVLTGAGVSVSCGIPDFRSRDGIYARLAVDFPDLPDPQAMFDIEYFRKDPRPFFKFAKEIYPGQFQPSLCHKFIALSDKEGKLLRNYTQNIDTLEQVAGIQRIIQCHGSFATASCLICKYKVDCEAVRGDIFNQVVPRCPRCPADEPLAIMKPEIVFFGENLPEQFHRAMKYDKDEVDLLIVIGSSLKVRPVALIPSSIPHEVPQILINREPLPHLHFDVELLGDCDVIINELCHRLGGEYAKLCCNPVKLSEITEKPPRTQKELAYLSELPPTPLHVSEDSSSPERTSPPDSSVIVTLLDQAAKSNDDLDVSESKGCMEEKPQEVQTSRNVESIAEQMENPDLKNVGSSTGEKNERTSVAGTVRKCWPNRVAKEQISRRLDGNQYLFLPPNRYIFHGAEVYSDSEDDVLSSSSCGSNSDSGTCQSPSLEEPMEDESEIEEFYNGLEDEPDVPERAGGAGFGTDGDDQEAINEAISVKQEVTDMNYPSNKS

[4] = tested on: C2C12; test: Activation of AMPK/SIRT1 in mouse C2C12 cells assessed as increase in mitochondrial density at 30 uM after 16 hrs by Mitotracker Green staining-based confocal microscopy in presence of EX-527; assay type: cell-based
Outline: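 C2C12 myoblasts plated overnight, then in serum-free HBSS pH 7.4 and treated 16 h at 30 µM, alone or with 5 µM inhibitor (EX-527 or compound C). Mitotracker Green at 200 nM final was added for the last 30 min. Cells were fixed in 4% paraformaldehyde, permeabilized with Triton X-100 and imaged by confocal microscopy with fixed settings. Alternatively, mitochondrial fluorescence was quantified in plates.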

[5] = target: 3',5'-cyclic-AMP phosphodiesterase 4D (Homo sapiens) (UniProt Q08499); test: Inhibition of recombinant human PDE4D assessed as phosphate release using cAMP as substrate at 50 uM after 60 mins by malachite green assay
Outline: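 Recombinant human PDE4D (20 mU) in 10 mM Tris-HCl pH 7.4 with cAMP substrate. Compounds at 50 µM in DMSO; rolipram 10 µM as positive control. Incubated 60 min at 37 °C, then phosphate release measured by malachite green absorbance at 620 nm. Mean of three determinations.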

[6] = tested on: LoVo; test: Antiproliferative activity against human LoVo cells assessed as cell viability after 72 hrs by MTT assay; assay type: functional, cell-based
Outline: (§2)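 Cells grown in RPMI with 10% fetal calf serum and penicillin, seeded in sextuplicate at 3 × 10^3 cells/well. After 24 h, cells were exposed 72 h to 5–200 µM. Viability was measured by MTT and expressed as treated/untreated × 100. IC50 was calculated from three independent experiments, reported as mean ± SD.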

[7] = tested on: Caov-3 cell line; test: Antiproliferative activity against human Caov3 cells assessed as cell viability after 72 hrs by MTT assay; assay type: functional, cell-based; details: Caov-3, 72 h; outline: as §2
[8] = organism: Cavia porcellus; test: Antagonist activity at calcium channel in guinea pig smooth muscle assessed as inhibition of calcium-induced contraction in K+-depolarized aortic strips at 50 uM
Outline: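 Guinea-pig isolated aortic strips depolarized with 80 mM K+; read-out is percent inhibition of calcium-induced contraction.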

[9] = tested on: A549; test: Antiproliferative activity against human A549 cells assessed as cell viability after 72 hrs by MTT assay; assay type: functional, cell-based; details: A549, 72 h; outline: as §2
[10] = tested on: HT-29; test: Antiproliferative activity against human HT-29 cells assessed as cell viability after 72 hrs by MTT assay; assay type: functional, cell-based; details: HT-29, 72 h; outline: as §2
[11] = tested on: HaCaT; test: Activation of AMPK/SIRT1 in human HaCaT cells assessed as nitric oxide production at 10 uM incubated for 1 hr in presence of EX-527 by DAF-2D staining-based fluorescence assay; assay type: cell-based
Outline: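 HaCaT cells in DMEM with 10% FBS. DHP (10 µM) given for 1 h alone or together with 10 µM AMPK inhibitor compound C or 10 µM SIRT1 inhibitor EX-527. Intracellular NO read by flow cytometry after loading with 5 µM DAF-2D in medium (ex 485/em 538 nm). Expressed as % DAF-positive cells versus DMSO.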

[12] = tested on: HaCaT; test: Activation of AMPK/SIRT1 in human HaCaT cells assessed as nitric oxide production at 1 uM incubated for 1 hr by DAF-2D staining-based fluorescence assay; assay type: cell-based; outline: as §1
[13] = tested on: M14; test: Antiproliferative activity against human M14 cells assessed as cell viability after 72 hrs by MTT assay; assay type: functional, cell-based; details: M14, 72 h; outline: as §2
[14] = target: T1, NAD-dependent protein deacetylase sirtuin-1 (Homo sapiens); test: Activation of full-length GST-tagged recombinant human SIRT1 assessed as enzyme activity obtained without subtraction of intrinsic fluorescence using p53-based untagged peptide as substrate at 50 uM after 30 mins by SIRTainty assay
[15] = tested on: HEY; test: Antiproliferative activity against human HEY cells assessed as cell viability after 72 hrs by MTT assay; assay type: functional, cell-based; outline: as §2
[16] = target: T1, NAD-dependent protein deacetylase sirtuin-1 (Homo sapiens); test: Activation of SIRT1 in human HaCaT cells assessed as H4K16 deacetylation at 1 uM after 1 hr by Western blotting method; assay type: cell-based
Outline: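 HaCaT cells treated 1 h at 1 µM, DMSO as solvent control. Cells lysed in Laemmli buffer and immunoblotted for acetyl-H4K16 (1:1000), with total histone H4 as loading control. Bands quantified by densitometry. At least three independent experiments.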

[17] = Antiproliferative activity against human SAN cells assessed as cell viability after 72 hrs by MTT assay; assay type: functional, cell-based; outline: as §2

3',5'-cyclic-AMP phosphodiesterase 4D (Homo sapiens), sequence (Q08499 whole entry): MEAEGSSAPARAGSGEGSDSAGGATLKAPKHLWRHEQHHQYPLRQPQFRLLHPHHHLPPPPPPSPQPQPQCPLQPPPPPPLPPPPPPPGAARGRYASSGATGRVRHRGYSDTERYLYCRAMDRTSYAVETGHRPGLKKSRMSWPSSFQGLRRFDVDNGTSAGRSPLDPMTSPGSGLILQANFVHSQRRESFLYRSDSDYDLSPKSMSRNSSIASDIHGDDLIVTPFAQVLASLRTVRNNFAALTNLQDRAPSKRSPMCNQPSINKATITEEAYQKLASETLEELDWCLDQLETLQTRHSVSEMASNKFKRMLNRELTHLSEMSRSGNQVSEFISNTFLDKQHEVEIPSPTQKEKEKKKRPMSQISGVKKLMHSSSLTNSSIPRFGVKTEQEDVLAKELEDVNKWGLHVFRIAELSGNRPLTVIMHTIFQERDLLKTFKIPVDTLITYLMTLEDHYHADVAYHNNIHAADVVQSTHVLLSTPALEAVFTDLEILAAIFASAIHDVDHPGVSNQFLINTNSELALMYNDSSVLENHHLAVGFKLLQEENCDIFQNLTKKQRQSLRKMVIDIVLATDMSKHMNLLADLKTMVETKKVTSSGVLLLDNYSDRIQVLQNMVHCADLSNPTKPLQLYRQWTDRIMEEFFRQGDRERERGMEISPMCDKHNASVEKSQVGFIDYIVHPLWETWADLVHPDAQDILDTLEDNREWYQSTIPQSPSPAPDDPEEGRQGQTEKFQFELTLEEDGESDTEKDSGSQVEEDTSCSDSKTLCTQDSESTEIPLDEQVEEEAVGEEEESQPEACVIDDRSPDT

For CCOC(=O)C1=CN(C(=O)c2ccccc2)C=C(C(=O)OCC)C1c1ccccc1, the Activity [1] was “Dose-dependent effect”, the Ratio [2] was 720 and the Activity [3] was 153%. For the same compound, the Activity [4] was “inactive”, the inhibition [5] was “inactive” and the IC50 [6] was 22 µM. The IC50 [7] was > 200 µM, the inhibition [8] was 12% and the IC50 [9] was 169 µM. For the same compound, the IC50 [10] was 80 µM, the Activity [11] was “inactive” and the Activity [12] was “Active”. The IC50 [13] was 153 µM, the Activity [14] was 244% and the IC50 [15] was 143 µM. The Activity [16] was “Active” and the IC50 [17] was 161 µM.
